45 compounds from ChEMBL document CHEMBL1777724, “Discovery, design and synthesis of the first reported potent and selective sphingosine-1-phosphate 4 (S1P4) receptor antagonists” (Bioorg Med Chem Lett, 2011) can be followed below.

The target in experiment [1] is T1, Sphingosine 1-phosphate receptor 4 (Homo sapiens, UniProt O95977).
T1 sequence (O95977 whole entry): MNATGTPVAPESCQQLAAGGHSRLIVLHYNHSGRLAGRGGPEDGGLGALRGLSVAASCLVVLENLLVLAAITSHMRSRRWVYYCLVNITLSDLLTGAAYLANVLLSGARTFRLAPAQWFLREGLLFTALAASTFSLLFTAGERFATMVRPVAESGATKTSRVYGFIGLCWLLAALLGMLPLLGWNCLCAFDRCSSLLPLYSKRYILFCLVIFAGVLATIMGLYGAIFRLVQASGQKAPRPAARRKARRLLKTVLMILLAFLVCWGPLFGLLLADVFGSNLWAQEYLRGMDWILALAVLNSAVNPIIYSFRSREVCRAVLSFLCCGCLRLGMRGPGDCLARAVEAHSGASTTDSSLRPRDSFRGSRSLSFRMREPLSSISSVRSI
In words: Antagonist activity at S1P4 receptor in human U2OS cells expressing EDG6-linked GAL4-VP16 transcription factor via TEV protease site/beta-arrestin/TEV protease fusion protein and beta-lactamase reporter gene assessed as beta-lactamase expression by FRET assay. The class given is functional, cell-based. Summed up:
(§1)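 Cells co-express a beta-arrestin/TEV protease fusion protein and a beta-lactamase reporter gene under a UAS response element. Reporter expression was read as FRET of a cleavable, fluorogenic, cell-permeable beta-lactamase substrate. Compounds were tested at concentrations up to 25 μM. IC50 values are the mean of n = 3 determinations.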

Experiment [2] concerns the target T2, Sphingosine 1-phosphate receptor 2 (Homo sapiens, UniProt O95136). In words: Inhibition of S1P2 receptor at 25 uM. Summed up:
(§2)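 Selectivity counter-screen reported as percentage of inhibition at a single 25 μM concentration, given as the mean of n = 3 determinations.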

Experiment [3] has as its target T3, Sphingosine 1-phosphate receptor 1 (Homo sapiens, UniProt P21453). In words: Inhibition of S1P1 receptor at 25 uM. Summed up:
as §2

Experiment [4] addresses T4, Sphingosine 1-phosphate receptor 5 (Homo sapiens, UniProt Q9H228). Kind of experiment: Inhibition of S1P5 receptor at 25 uM. Summed up: as §2
The target in experiment [5] is Sphingosine 1-phosphate receptor 3 (Homo sapiens, UniProt Q99500). In words: Inhibition of S1P3 receptor at 25 uM. Summed up: as §2
For experiment [6], the target named is T2, Sphingosine 1-phosphate receptor 2. In words: Inhibition of S1P2 receptor.
Experiment [7] addresses T5, Sphingosine 1-phosphate receptor 4 (Homo sapiens) (UniProt O95977).
T5 sequence (whole entry): T1 sequence (O95977 whole entry)
Kind of experiment: Antagonist activity at S1P4 receptor in human U2OS cells expressing EDG6-linked GAL4-VP16 transcription factor via TEV protease site/beta-arrestin/TEV protease fusion protein and beta-lactamase reporter gene assessed as beta-lactamase expression up to 25 uM by FRET assay. Format: functional, cell-based. Summed up: as §1

The target of experiment [8] is T3, Sphingosine 1-phosphate receptor 1. In words: Inhibition of S1P1 receptor.
Experiment [9] deals with T4, Sphingosine 1-phosphate receptor 5. In words: Inhibition of S1P5 receptor.

The structures appear in SMILES notation. Calls of active or inactive are those of the source. No cut-off for these calls is given here.

T3 sequence (P21453 whole entry): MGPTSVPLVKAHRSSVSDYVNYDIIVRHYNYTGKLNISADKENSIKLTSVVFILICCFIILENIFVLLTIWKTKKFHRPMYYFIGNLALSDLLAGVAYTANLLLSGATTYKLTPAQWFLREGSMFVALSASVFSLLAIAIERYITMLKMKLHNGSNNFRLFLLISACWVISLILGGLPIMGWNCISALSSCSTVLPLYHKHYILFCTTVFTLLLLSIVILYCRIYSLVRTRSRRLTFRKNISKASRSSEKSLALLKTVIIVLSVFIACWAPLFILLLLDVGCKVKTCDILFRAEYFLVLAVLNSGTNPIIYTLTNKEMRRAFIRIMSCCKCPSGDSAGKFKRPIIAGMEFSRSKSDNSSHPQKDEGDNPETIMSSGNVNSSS
T4 sequence (Q9H228 whole entry): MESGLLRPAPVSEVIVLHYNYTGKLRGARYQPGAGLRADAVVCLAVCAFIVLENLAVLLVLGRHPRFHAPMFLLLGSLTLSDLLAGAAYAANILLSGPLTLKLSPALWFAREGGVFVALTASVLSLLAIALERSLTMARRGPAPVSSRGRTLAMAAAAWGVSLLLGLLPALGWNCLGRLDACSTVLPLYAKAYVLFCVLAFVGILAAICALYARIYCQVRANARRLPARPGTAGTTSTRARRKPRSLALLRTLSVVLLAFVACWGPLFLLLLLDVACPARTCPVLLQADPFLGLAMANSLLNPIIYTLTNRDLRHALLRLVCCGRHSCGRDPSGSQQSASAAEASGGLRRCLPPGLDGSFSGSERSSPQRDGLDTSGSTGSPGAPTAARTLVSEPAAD
T2 sequence (O95136 whole entry): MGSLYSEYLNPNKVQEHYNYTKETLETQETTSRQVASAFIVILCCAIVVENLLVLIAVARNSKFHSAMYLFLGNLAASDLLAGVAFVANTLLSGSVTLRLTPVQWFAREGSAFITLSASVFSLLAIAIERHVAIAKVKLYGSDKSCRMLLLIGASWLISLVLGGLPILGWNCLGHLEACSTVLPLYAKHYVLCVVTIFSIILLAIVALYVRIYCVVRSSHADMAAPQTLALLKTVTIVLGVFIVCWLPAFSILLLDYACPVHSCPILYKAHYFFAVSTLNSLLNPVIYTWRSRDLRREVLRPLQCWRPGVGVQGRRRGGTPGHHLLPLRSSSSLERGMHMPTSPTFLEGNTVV
Chain of Sphingosine 1-phosphate receptor 3 (Q99500 whole entry): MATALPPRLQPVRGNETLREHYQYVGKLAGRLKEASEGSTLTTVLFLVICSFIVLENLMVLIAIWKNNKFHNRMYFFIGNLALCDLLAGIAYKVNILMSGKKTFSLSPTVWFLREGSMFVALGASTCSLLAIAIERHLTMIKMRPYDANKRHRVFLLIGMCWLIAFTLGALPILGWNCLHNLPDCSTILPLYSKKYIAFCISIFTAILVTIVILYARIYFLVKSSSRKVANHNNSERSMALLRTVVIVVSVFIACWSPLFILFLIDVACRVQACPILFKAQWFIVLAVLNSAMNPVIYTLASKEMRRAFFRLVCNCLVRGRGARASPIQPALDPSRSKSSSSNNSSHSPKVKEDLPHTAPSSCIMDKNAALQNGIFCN

Regarding `Cc1cccc(C)c1N(C)C(=O)c1ccc(-c2ccco2)o1`, in experiment [1], the IC50 was 130 nM.

Consider `CC(C)c1cccc(C(C)C)c1NC(=O)c1ccc(-c2cc(Cl)ccc2Cl)o1`, for which the IC50 in [1] came out at 105 nM.

Take `Cc1cccc(Cl)c1NC(=O)c1ccc(-c2cc(Cl)ccc2Cl)o1`: the IC50 in experiment [1] was found to be 169 nM.

As to `COc1ccc(NC(=O)c2ccc(-c3cc(Cl)ccc3Cl)o2)c(C)c1`, the IC50 in [1] was determined as 589 nM.

As for `Cc1cccc(C)c1NC(=O)c1ccc(-c2ccsc2)o1`, the IC50 in [1] was 448 nM.

Turning to `O=C(Nc1c(F)cccc1F)c1ccc(-c2cc(Cl)ccc2Cl)o1`, in experiment [1], the IC50 was 6400 nM.

As to `Cc1cccc(C)c1NC(=O)c1ccc(-c2ccccc2)o1`, in experiment [1], the IC50 was found to be 575 nM.

Take `CCc1cccc(C)c1NC(=O)c1ccc(-c2cc(Cl)ccc2Cl)o1`: the values for the inhibition in experiment [2], in experiment [4] and in experiment [5] were 50%, 50% and 55%, respectively. The inhibition entry in experiment [3] was “inactive”. For the same compound, in experiment [1], the IC50 was found to be 41 nM.

Take `Cc1cc(CO)cc(C)c1NC(=O)c1ccc(-c2cc(Cl)ccc2Cl)o1`: the inhibition was found to be 85% in [2], 45% in experiment [3], 40% in [4] and 60% in experiment [5]. Also, the IC50 in [1] was 21 nM; in experiment [6], 3000 nM.

As for `COc1ccc(C)c(NC(=O)c2ccc(-c3cc(Cl)ccc3Cl)o2)c1`, the half-maximal inhibitory concentration (IC50) in [1] is 931 nM.

Regarding `Cc1cccc(CO)c1NC(=O)c1ccc(-c2cc(Cl)ccc2Cl)o1`, the IC50 in experiment [1] worked out at 573 nM.

On to `Cc1ccc(C)c(-c2ccc(C(=O)Nc3c(C)cccc3C)o2)c1`, for which, in experiment [1], the IC50 amounted to 64 nM.

On to `CC(=O)OCc1cc(C)c(NC(=O)c2ccc(-c3cc(Cl)ccc3Cl)o2)c(C)c1`, for which the IC50 in [1] was 34 nM.

For the compound `Cc1cc(OCCO)cc(C)c1NC(=O)c1ccc(-c2cc(Cl)ccc2Cl)o1`, the inhibition in experiment [2] was determined as 90%; in experiment [3] it was 35%; in [4], 60%; in experiment [5], 70%. In addition, the IC50 in experiment [1] amounted to 44 nM; in experiment [6], 2400 nM.

For `Cc1cccc(C)c1NC(=O)c1ccc(-c2cc(C(F)(F)F)ccc2C(F)(F)F)o1`, the inhibition entry in experiment [7] is “inactive”.

Regarding `O=C(c1ccc(-c2cc(Cl)ccc2Cl)o1)N1CCc2ccccc21`, the inhibition result in experiment [7] is “inactive”.

Turning to `Cc1cccc(C)c1NC(=O)c1ccc(-c2cccc(Cl)c2)o1`, the IC50 in experiment [1] came out at 497 nM.

On to `Cc1ccc2ccccc2c1NC(=O)c1ccc(-c2cc(Cl)ccc2Cl)o1`, for which, in experiment [1], the IC50 is 253 nM.

For `Cc1cccc(C)c1N(C)C(=O)c1ccc(-c2ccccc2Cl)o1`, the half-inhibitory concentration (IC50) in experiment [1] is 269 nM.

For `Cc1cc(OCC(N)=O)cc(C)c1NC(=O)c1ccc(-c2cc(Cl)ccc2Cl)o1`, in [1], the IC50 was 52 nM.

Regarding `CCc1cccc(CC)c1NC(=O)c1ccc(-c2cc(Cl)ccc2Cl)o1`, the inhibition entry in experiment [2], in experiment [3], in experiment [4] and in experiment [5] was “inactive” each time. Moreover, the IC50 in [1] turned out to be 89 nM.

Regarding `CC(=O)NCc1cc(C)c(NC(=O)c2ccc(-c3cc(Cl)ccc3Cl)o2)c(C)c1`, the IC50 in [1] stood at 94 nM.

As for `Cc1cccc(C)c1NC(=O)c1ccc(-c2c(C)cccc2C)o1`, the inhibition entry in experiment [7] was “inactive”.

`Cc1cc(O)cc(C)c1NC(=O)c1ccc(-c2cc(Cl)ccc2Cl)o1` yielded an inhibition in experiment [2] of 90%. The IC50 was determined as 5.3 µM in [8], 58 nM in experiment [1], 2800 nM in experiment [6] and 3 µM in experiment [9].

As to `Cc1cscc1-c1ccc(C(=O)Nc2c(C)cccc2C)o1`, in experiment [1], the IC50 was 286 nM.

For the compound `Cc1ccsc1-c1ccc(C(=O)Nc2c(C)cccc2C)o1`, the inhibition in experiment [3] stood at 95%; in experiment [4], 40%; in experiment [5], 20%. The IC50 in [1] worked out at 93 nM; in experiment [6] it was 2600 nM.

Turning to `Cc1cc(-c2ccccc2)cc(C)c1NC(=O)c1ccc(-c2cc(Cl)ccc2Cl)o1`, the IC50 in experiment [1] worked out at 115 nM.

Consider `Cc1ccsc1-c1ccc(C(=O)Nc2c(C)cc(CO)cc2C)o1`, for which the results for the inhibition in experiment [2] and in [3] were 90% and 80%, respectively. In addition, the inhibition result in experiment [4] and in experiment [5] was “inactive” each time. For the same compound, in experiment [1], the IC50 worked out at 34 nM.

In the case of `Cc1cccc(C)c1NC(=O)c1ccc(-c2cc(Cl)ccc2Cl)o1`, the IC50 in experiment [1] amounted to 78 nM; in experiment [9] it was 14 µM.

For the compound `Cc1cccc(C)c1NC(=O)c1ccc(-c2cc(F)ccc2F)o1`, the IC50 in experiment [1] came to 308 nM.

Turning to `COc1cccc(OC)c1NC(=O)c1ccc(-c2cc(Cl)ccc2Cl)o1`, the IC50 in experiment [1] came out at 417 nM.

Regarding `Cc1cc(C)c(NC(=O)c2ccc(-c3cc(Cl)ccc3Cl)o2)c(C)c1`, the IC50 in experiment [1] worked out at 63 nM.

Regarding `Cc1cccc(C)c1NC(=O)c1ccc(-c2ccc(Cl)s2)o1`, in [1], the IC50 came to 515 nM.

Take `Cc1ccc(C)c(NC(=O)c2ccc(-c3cc(Cl)ccc3Cl)o2)c1`: in experiment [1], the IC50 was 165 nM.

Regarding `COc1cccc(C)c1NC(=O)c1ccc(-c2cc(Cl)ccc2Cl)o1`, in [1], the IC50 is 163 nM.

As to `Cc1ccc(S(C)(=O)=O)c(C)c1NC(=O)c1ccc(-c2cc(Cl)ccc2Cl)o1`, in [1], the IC50 is 302 nM.

Take `Cc1cc(CN)cc(C)c1NC(=O)c1ccc(-c2cc(Cl)ccc2Cl)o1`: the inhibition in [2] was determined as 90%; in experiment [4], 90%; in experiment [5], 95%. Besides, the IC50 was found to be 6.4 µM in experiment [8], 25 nM in experiment [1], 3900 nM in [6] and 5.5 µM in [9].

In the case of `COc1ccc(OC)c(-c2ccc(C(=O)N(C)c3c(C)cccc3C)o2)c1`, the IC50 in experiment [1] amounted to 513 nM.

On to `Cc1cccc(C)c1NC(=O)c1ccc(-c2ccc(Cl)cc2Cl)o1`, for which the IC50 in experiment [1] came out at 2000 nM.

With `Cc1ccsc1-c1ccc(C(=O)Nc2c(C)cc(O)cc2C)o1`, the inhibition in experiment [2] amounted to 80%; in experiment [3], 75%; in [5], 10%. Further, in experiment [4], the inhibition result is “inactive”. Moreover, the half-maximal inhibitory concentration (IC50) in experiment [1] was determined as 46 nM.

With `Cc1cccc(C)c1NC(=O)c1ccc(-c2cccs2)o1`, the IC50 in [1] turned out to be 118 nM.

With `COc1cc(C)c(NC(=O)c2ccc(-c3cc(Cl)ccc3Cl)o2)c(C)c1`, the inhibition in experiment [2] was found to be 70%; in [3], 20%; in experiment [4], 40%; in experiment [5], 30%. The IC50 in experiment [1] turned out to be 80 nM; in [6], 2800 nM.

On to `Cc1cc(C)c(N(C)C(=O)c2ccc(-c3cc(Cl)ccc3Cl)o2)c(C)c1`, for which the IC50 in experiment [1] turned out to be 8100 nM.

As for `Cc1cccc(C)c1N(C)C(=O)c1ccc(-c2cc(O)ccc2O)o1`, the inhibition entry in experiment [7] is “inactive”.

As for `Cc1cc(CN(C)C)cc(C)c1NC(=O)c1ccc(-c2cc(Cl)ccc2Cl)o1`, the IC50 in experiment [1] came out at 348 nM.
